# From PubChem BioAssay
# Hits are enriched below; roughly 5.4% of the tested compounds scored in any of these assays.
# CSC inhib = cancer stem cell inhibition. inhibition, % at 7.5 µM. cancer stem cell-like cells viability, luminescence. 300,000 compounds, 1.1% hits; in the data active = inhibition above about 75%; inconclusive = no clear call, values can overlap the other calls; tested in HMLE shEcad cells
# T cruzi inh = blocks replication of Trypanosoma cruzi. T. cruzi beta-gal in NIH3T3, luminescence, 90 h. inhibition, % (no concentration beside the values). 300,000 compounds, 1.4% hits;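 active = mean inhibition across valid replicates above about 55%, limit read from the data; inconclusive = mean below that limit but half or more replicates reach it; inactive = mean below it, under half of replicates reach it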;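 also: signal also drops with host cell toxicity which is not excluded here; 0% = plate median of DMSO wells and 100% = zero luminescence signal; higher percent means less beta-gal luminescence so fewer parasites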
#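 Test system: β-gal T. cruzi (Tulahuen C4) inside NIH/3T3 cells / Quantity: 5,000 cells/well / Measured by: luminescence from GalScreen with 0.05% NP40, read after 60 min / Medium: DMEM plus 2% FBS / Measure: parasite load inhibition, % / Reagent: Tulahuen C4 trypomastigotes, 5000/well / Schedule: co-culture of at least 90 h after 3 h attachment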
# aSyn UTR inh = 5' untranslated region of α-synuclein, MLPCN primary screen; alpha-synuclein 5'UTR reporter, inhibitor activity; inhibition, % (tested at 7.5 µM); 300,000 compounds, 0.82% hits; AID 1813; in the data active = inhibition above about 60%; inconclusive = no clear call, values can overlap the other calls;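 also: H4 neuroglioblastoma cells stably carrying SNCA 5'UTR luciferase fusion; 0% = DMSO wells and 100% = positive control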
# Mdm2-MdmX inh = inhibitors of human Mdm2/MdmX interaction; AID 485346; SaOS-2 split-luciferase Mdm2/MdmX complementation, luminescence; inhibition, % at 8 µM; 330,000 compounds, 3% hits;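 active = inhibition of at least 50% at 8 µM in the primary screen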
# Target sequence (O15151 whole entry, looked up): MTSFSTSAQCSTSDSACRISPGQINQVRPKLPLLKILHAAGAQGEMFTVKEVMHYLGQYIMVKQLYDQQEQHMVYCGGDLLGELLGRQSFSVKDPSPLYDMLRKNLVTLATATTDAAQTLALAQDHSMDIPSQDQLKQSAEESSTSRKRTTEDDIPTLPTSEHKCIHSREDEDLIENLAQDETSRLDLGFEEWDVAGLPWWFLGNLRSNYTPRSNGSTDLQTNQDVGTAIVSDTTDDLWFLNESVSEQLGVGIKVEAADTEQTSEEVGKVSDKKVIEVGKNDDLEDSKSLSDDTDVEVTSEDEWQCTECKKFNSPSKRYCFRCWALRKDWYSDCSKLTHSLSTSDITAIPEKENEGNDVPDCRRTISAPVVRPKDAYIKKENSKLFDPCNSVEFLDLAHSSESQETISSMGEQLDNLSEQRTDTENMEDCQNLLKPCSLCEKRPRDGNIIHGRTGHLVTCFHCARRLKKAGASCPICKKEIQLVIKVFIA
# Target sequence (Q00987 whole entry, looked up): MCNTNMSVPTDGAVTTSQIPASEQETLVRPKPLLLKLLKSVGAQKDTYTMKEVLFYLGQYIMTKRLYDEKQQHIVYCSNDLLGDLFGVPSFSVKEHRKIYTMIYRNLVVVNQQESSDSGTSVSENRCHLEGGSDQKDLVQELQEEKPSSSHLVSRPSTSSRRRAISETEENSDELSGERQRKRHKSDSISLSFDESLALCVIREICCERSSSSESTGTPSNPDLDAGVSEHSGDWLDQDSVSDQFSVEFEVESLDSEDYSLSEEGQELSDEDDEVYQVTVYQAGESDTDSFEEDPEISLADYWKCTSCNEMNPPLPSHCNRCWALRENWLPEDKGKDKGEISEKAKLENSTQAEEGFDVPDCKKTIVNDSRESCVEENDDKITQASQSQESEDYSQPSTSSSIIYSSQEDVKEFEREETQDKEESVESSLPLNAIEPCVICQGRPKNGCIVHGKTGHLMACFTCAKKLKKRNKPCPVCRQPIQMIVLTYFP
# SKKanGAS inh = inhibitors of SKKanGAS S. pyogenes growth in kanamycin (SK-promoter or general growth effect). AID 1662. BacTiter-Glo, 6 h. inhibition, % at 7.5 µM. 300,000 compounds, 1.3% hits;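 active = mean replicate score, as percent of positive control median, at least 50; inconclusive = mean below 50 but one replicate at or above 50; inactive = mean and every replicate below 50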;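 also: strain carries kanamycin resistance gene driven by streptokinase promoter and grows in 40 µg/ml kanamycin; loss of luminescence reflects streptokinase promoter inhibition or plain growth inhibition; 0% = median of DMSO wells and 100% = positive control at its reference dose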
# * marks the source's active call; other numbers are inactive results; ? = inconclusive; / = no result given.
SMILES,CSC inhib,T cruzi inh,aSyn UTR inh,Mdm2-MdmX inh,SKKanGAS inh
O=C(Nc1ccc(Cl)cn1)c1ccccc1[N+](=O)[O-],-18,-41,-77,17,-10
Cc1ccc(C(=O)N/N=C/c2ccoc2)cc1C,10,-2,-13,-19,10
Cc1cc2c(c(=O)n1Cc1ccc3c(c1)OCO3)C(c1cccnc1)C(C#N)=C(N)O2 (centres undefined),-6,61*,22,6,-6
Cc1nn(C)c(C(=O)Nc2ccc(S(=O)(=O)NC34CC5CC(CC(C5)C3)C4)cc2)c1Br,/,59*,24,48,53*
CC(=O)N1N=C(c2cccc([N+](=O)[O-])c2)OC1c1cccc(Br)c1 (centres undefined),8,4,-12,19,8
O=C(NNC(=S)NC(=O)c1cccs1)c1ccc(O)cc1,-3,/,/,13,/
Cc1cccc(OCC(=O)Nc2ccc3c(c2)nc(CCN2CCN(c4ccccn4)CC2)n3C)c1,-1,12,-21,31,4
O=c1c2c(nc3c(-c4ccc(Cl)cc4)c[nH]n13)CCCC2,/,-7,66*,42,71*
COc1cc(/C=N/Nc2nc3ccccc3s2)cc([N+](=O)[O-])c1O,-1,-2,-100,-5,54*
O=C(CCc1ccccc1)NNc1cc(N2CCCCC2)nc(N2CCCCC2)n1,-2,57*,82*,11,7
CCNC(=O)/C(C#N)=C/c1c(N2CCCCCC2)nc2c(C)cccn2c1=O,-6,-3,20,22,8
CCc1ccc(-c2nc(CN3CCCC(C(=O)NCCc4ccc(OC)c(OC)c4)C3)c(C)o2)cc1 (centres undefined),-2,59*,-11,22,-3
CCOc1ccc(OCC)c(NC(=O)CN2CCN(c3ccc(C)cc3C)CC2)c1,66,65*,23,-10,28
COc1ccc(NS(=O)(=O)c2cccc(C(=O)NCC(c3cccs3)N3CCOCC3)c2)cc1 (centres undefined),-6,/,/,20,/
CN(C)c1ccc(-c2nc3cc(N)ccc3o2)cc1,15,18,93*,-62,-3
O=C(NC1CCCN(CCc2ccccc2)C1)C1CCCC1 (centres undefined),-1,55*,6,-21,-8
CC1(C)CC(=NNC(=O)c2n[nH]c3c2CCC3)CC(C)(C)N1,-5,8,-26,-7,1
NC(=O)NS(=O)(=O)Oc1ccccc1,3,-9,-1,-6,5
Cc1ccc(NC(=S)/N=C(\N)Nc2nc(C)c3cc(C)c(C)cc3n2)cc1C,0,61*,18,43,40
Cc1ccccc1Cn1c(=O)n(CCCC(=O)NCc2ccco2)c(=O)c2sccc21,-11,13,31,26,-8
O=C(COC(=O)c1cc(S(=O)(=O)N2CCCCC2)ccc1N1CCOCC1)c1ccc(F)cc1,-8,13,3,14,7
CC(C)(C)c1csc(NNC(=O)c2ccc(Cl)cc2)n1,40,7,-34,27,90*
C=CCNC(=O)c1c(CSc2ccc(F)cc2)noc1C(=O)NCCC,0,-12,25,-7,-1
O=C(NCC1COc2ccccc2O1)C1CCN(S(=O)(=O)c2ccc(Cl)cc2)CC1 (centres undefined),/,/,/,1,/
Cc1ccc2cc(CN(CCc3ccccc3)C(=S)NCCCN(C)C)c(=O)[nH]c2c1,-7,31,-19,47,0
SMILES,CSC inhib,T cruzi inh,aSyn UTR inh,Mdm2-MdmX inh,SKKanGAS inh
COC(=O)C/C(C)=N/Nc1ccc(S(=O)(=O)N2CCCC2)cc1[N+](=O)[O-],-8,-6,1,7,0
CC(C)(C)c1ccccc1OCCOCCN1CCCCCC1,31,56*,-38,37,-7
Oc1[nH]c2ccccc2c1N=NC(=S)NCC1CCCO1 (centres undefined),-3,-20,-28,11,-4
CN(Cc1ccco1)Cc1ccc(O)c2ncccc12,-4,/,/,18,/
COc1ccccc1C(=O)NC(=S)Nc1ccc(N2CCCC2)cc1,-1,56*,-83,12,9
C/C(N)=C(/C#N)C(=O)CSc1nc2scc(-c3ccccc3)c2c(=O)n1C,4,27,11,23,62*
Cc1ccc2nc(-c3cccc(SC4CCCCC4)c3)c(NCc3ccccc3)n2c1,/,/,/,22,/
OC1CCN(c2cc(-c3ccccc3)nc3cc(-c4ccc(F)cc4)nn23)CC1,88*,38,4,17,35
CCOc1ccc(N2C(=O)CC(Sc3ccccc3C(=O)O)C2=O)c([N+](=O)[O-])c1 (centres undefined),-2,-59,23,3,/
CCCCC[C@H](O)/C=C/[C@H]1[C@H](O)CC(=O)[C@@H]1CCCCCCC(=O)O,0,15,21,22,5
Cc1ccc(S(=O)(=O)Nc2cc(Cl)c(O)c3ncccc23)cc1,29,-10,77*,40,79*
COc1ccc(-n2c(=O)[nH]c3cc(C(=O)NCCc4ccccc4)ccc3c2=O)cc1OC,6,-14,5,-10,2
COc1ccc(C2C3=C(CC(C)(C)CC3=O)Nc3cc4c(cc32)OCO4)cc1 (centres undefined),/,14,-26,5,-4
COc1ccccc1OCCCCCc1c(C)n[nH]c1C,-7,-2,-29,-29,66*
CCn1nc(C)c([N+](=O)[O-])c1C(=O)NNC(=O)c1ccc(Cl)cc1,-5,/,/,7,0
COc1ccc2c(c1)OC[C@H]1[C@H]2N2C(=O)c3cc(C)ccc3NC(=O)[C@@]2(C)[C@H]1c1ccccc1,12,/,/,29,/
CCCCn1c(NC(=O)c2ccc(F)cc2)c(C#N)c2nc3ccccc3nc21,67,8,11,22,31
CNC(=S)N(Cc1cc2cc(OC)c(OC)cc2[nH]c1=O)C1CCCC1,-7,-4,0,22,-6
CC(=O)c1c(C)[nH]c(C(=O)OCC(=O)c2c[nH]c3ccccc23)c1C,/,/,/,31,/
CN1C(=O)C(C)(C)c2cc(S(=O)(=O)N3CCN(c4ccccc4F)CC3)ccc21,-4,-6,-8,2,-3
Cc1nn(CC(=O)NC2C(=O)N3C(C(=O)O)=C(CSc4nnnn4C)CSC23)cc1Br (centres undefined),-15,-4,-17,-4,109*
CCCn1c(CN2CCN(C(=O)OCC)CC2)nc2cc(NC(=O)CC)ccc21,45,-1,-23,32,10
CC(C(=O)Nc1ncc([N+](=O)[O-])s1)N1C(=O)c2ccccc2S1(=O)=O (centres undefined),2,-6,15,13,4
C#CCn1c(=NC(=O)c2cc(Cl)sc2Cl)sc2cc(S(N)(=O)=O)ccc21,-2,1,-10,5,50*
CC(C)(O)c1[nH]c2cc(F)ccc2c1C(C)(C)O,7,18,-46,/,90*
SMILES,CSC inhib,T cruzi inh,aSyn UTR inh,Mdm2-MdmX inh,SKKanGAS inh
Cc1ccc(S(=O)(=O)Cc2cc(F)c([N+](=O)[O-])cc2[N+](=O)[O-])cc1,102*,0,5,3,6
Cc1cc2sc3ccccc3c(=O)c2c(C)c1O,-16,-9,-96,-39,-8
O=C(/C=C/c1ccccc1[N+](=O)[O-])N1CCCCC1,-9,-4,-6,5,2
Cn1c(-c2ccccc2)cnc1SCC(=O)N1CCCc2ccccc21,7,12,13,18,-20
CCOC(=O)c1c(NC(=O)c2nn(CC)cc2Br)sc2c1CCCCC2,85*,49,20,26,19
C=C[C@@]1(C)CC(=O)[C@]2(O)[C@@]3(C)[C@@H](O)CCC(C)(C)[C@@H]3[C@H](OC(C)=O)[C@H](O)[C@@]2(C)O1,5,1,66*,19,0
